The results in this text go back to ChEMBL document CHEMBL2424583, “Structure-activity relationship and in vitro and in vivo evaluation of the potent cytotoxic anti-microtubule agent N-(4-methoxyphenyl)-N,2,6-trimethyl-6,7-dihydro-5H-cyclopenta[d]pyrimidin-4-aminium chloride and its analogues as antitumor agents” (J Med Chem, 2013).

The nature of data set [1]: Relative resistance, ratio of IC50 for beta3 tubulin overexpressed in human HeLa cells to IC50 for human HeLa cells. The method, boiled down: (§1)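 SRB antiproliferative assay on isogenic pairs: parental SK-OV-3 vs Pgp-overexpressing SK-OV-3 MDR-M6-6, and parental HeLa vs βIII-tubulin-transfected HeLa. IC50 is the mean ± SD of at least three independent experiments. Relative resistance (Rr) is the IC50 of the transduced line divided by the IC50 of the parental line.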

Data set [2] in a line: Relative resistance, ratio of IC50 for M6-6 in human SKOV3 cells to IC50 for human SKOV3 cells. Further details: species or system SK-OV-3. The method, boiled down:
as §1

The test system of data set [3] is MDA-MB-231. As to the kind of experiment: Antitumor activity against human MDA-MB-231 cells xenografted in athymic nude mouse assessed as tumor free state at 75 mg/kg, ip qd administered on day 14 for 5 days followed by compound readministration on day 27 measured on day 41. The data set is classed as functional, organism-based. Further details: dose 75 mg/kg. The essentials: (§2)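 Female athymic nude mice carried sc MDA-MB-231T tumor fragments staged to about 125 mg. Compound was given ip as a solution in 10% DMSO in saline/Tween 80, with courses beginning day 14 and repeated from day 27. Groups had 8 animals, with 16 vehicle controls. Animals were scored as tumor-free on day 41.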
(In xenograft studies the graft and the host belong to different species.)

In the next data set the test system is CAKI-1. Nature of the data set: Cytotoxicity against human CAKI-1 cells assessed as growth inhibition after 48 hrs by SRB assay. The format is functional. To be noted: CAKI-1, 48 h. (The SRB assay estimates cell density from bound dye.)
Data set [4] deals with Mus musculus. As to the kind of experiment: Toxicity in athymic nude mouse xenografted in human MDA-MB-231 cells assessed as mortality at 75 mg/kg, ip qd administered on day 14 for 5 days followed by compound readministration on day 27. To be noted: in vivo, 120 h. The data set is classed as organism-based. Further details: dose 75 mg/kg, route intraperitoneal. The method, boiled down: (§3)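 Female athymic nude mice were implanted sc with an MDA-MB-231T tumour fragment, and tumours were staged to about 125 mg. Drug was given ip in 10% DMSO in saline/Tween 80, with courses starting day 14 and repeated from day 27. There were 8 animals per treated group and 16 controls. Read-outs were body weight, deaths, median tumour mass as T/C, days to a predetermined size as T-C/C, and net log cell kill.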

Data set [5] has as its system MDA-MB-231. Nature of the data set: Antitumor activity against human MDA-MB-231 cells xenografted in athymic nude mouse assessed as tumor free state at 50 mg/kg, ip bid administered every other day started on day 14 followed by compound readministration every other day started on day 27 measured on day 41. The format is functional, organism-based. On the set-up: dose 50 mg/kg. The essentials: as §2

For data set [6], the system named is MDA-MB-231. As to the kind of experiment: Antitumor activity against human MDA-MB-231 cells xenografted in athymic nude mouse assessed as tumor log cell kill at 75 mg/kg, ip qd administered every other day started on day 14 for 5 days followed by compound readministration on day 27. The format is functional. To be noted: route intraperitoneal. The essentials:
as §3

The test system of data set [7] is Mus musculus. Nature of the data set: Toxicity in athymic nude mouse xenografted in human MDA-MB-231 cells assessed as body weight loss at 50 mg/kg, ip qd administered on day 14 for 5 days followed by compound readministration on day 27 (reference value: 6.7%). The data set is classed as organism-based. The settings on record: in vivo, 120 h. On the set-up: dose 50 mg/kg, route intraperitoneal.

Data set [8] has as its system Mus musculus. As to the kind of experiment: Toxicity in athymic nude mouse xenografted in human MDA-MB-231 cells assessed as mortality at 50 mg/kg, ip bid administered every other day started on day 14 followed by compound readministration every other day started on day 27. The data set is classed as organism-based. On the set-up: dose 50 mg/kg, route intraperitoneal. The settings on record: in vivo. The method, boiled down: as §3

The next data set relates to HeLa. Nature of the data set: Antiproliferative activity against human HeLa cells after 48 hrs by SRB assay. The data set is classed as functional, cell-based. The essentials:
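Isogenic pairs: parental SK-OV-3 alongside its Pgp-overexpressing subline MDR-M6-6, and parental HeLa alongside βIII-tubulin-transfected HeLa. Antiproliferative IC50 measured by sulforhodamine B assay, averaged from at least three independent experiments ± SD. Relative resistance is the transduced-line IC50 divided by the parental-line IC50.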

The subject of data set [9] is Mus musculus. As to the kind of experiment: Toxicity in athymic nude mouse xenografted in human MDA-MB-231 cells assessed as body weight loss at 75 mg/kg, ip qd administered every other day started on day 14 for 5 days followed by compound readministration on day 27 (reference value: 6.7%). Further details: dose 75 mg/kg, route intraperitoneal. The format is organism-based. To be noted: in vivo, 120 h.

Data set [10] relates to Mus musculus. As to the kind of experiment: Toxicity in athymic nude mouse xenografted in human MDA-MB-231 cells assessed as mortality at 75 mg/kg, ip qd administered every other day started on day 14 for 5 days followed by compound readministration on day 27. The data set is classed as organism-based. On the set-up: dose 75 mg/kg, route intraperitoneal. The settings on record: in vivo, 120 h. The method, boiled down: as §3

In data set [11] the test system is MDA-MB-231. As to the kind of experiment: Antitumor activity against human MDA-MB-231 cells xenografted in athymic nude mouse assessed as tumor growth inhibition at 75 mg/kg, ip qd administered every other day started on day 14 for 5 days followed by compound readministration on day 27 measured on day 31 relative to control. The format is functional. The settings on record: route intraperitoneal. The essentials: as §3

The test system of data set [12] is MDA-MB-231. As to the kind of experiment: Antitumor activity against human MDA-MB-231 cells xenografted in athymic nude mouse assessed as tumor free state at 50 mg/kg, ip qd administered on day 14 for 5 days followed by compound readministration on day 27 measured on day 41. The data set is classed as functional, organism-based. Further details: dose 50 mg/kg. The essentials: as §2

In data set [13] the test system is MDA-MB-231. As to the kind of experiment: Antitumor activity against human MDA-MB-231 cells xenografted in athymic nude mouse assessed as tumor growth inhibition at 50 mg/kg, ip bid administered every other day started on day 14 followed by compound readministration every other day started on day 27 measured on day 31 relative to control. The data set is classed as functional. To be noted: route intraperitoneal. The essentials:
as §3

The subject of data set [14] is MDA-MB-231. As to the kind of experiment: Antitumor activity against human MDA-MB-231 cells xenografted in athymic nude mouse assessed as delay in tumor growth at 75 mg/kg, ip qd administered on day 14 for 5 days followed by compound readministration on day 27 measured on day 31 relative to control. The format is functional. The settings on record: route intraperitoneal. The method, boiled down: as §3

Data set [15] deals with Mus musculus. Nature of the data set: Toxicity in athymic nude mouse xenografted in human MDA-MB-231 cells assessed as body weight loss at 75 mg/kg, ip qd administered on day 14 for 5 days followed by compound readministration on day 27 (reference value: 6.7%). The format is organism-based. The settings on record: in vivo, 120 h. On the set-up: dose 75 mg/kg, route intraperitoneal.

Activity calls are given as the source filed them. No cut-off for these calls is given here.

For `COc1ccc(N(C)c2nc(C)nc3c2CC(C)C3)cc1.Cl` (racemic), the “Ratio IC50” value in data set [1] is recorded as 0.6; in [2], 1.2.

The GI50 is the concentration giving 50% growth inhibition. In general, IC50 refers to the midpoint of a concentration-inhibition curve. A low value points to greater potency in that assay. What is called T/C is the result in the treated group divided by that in the control group, in per cent. As for `COc1ccc(N(C)c2nc(C)nc3c2CCC3)cc1.Cl`, the result in the data set on MDA-MB-231 [3], in the data set on MDA-MB-231 [5] and in the data set with MDA-MB-231 [12] was Active. For the same compound, in the data set on CAKI-1, the GI50 was less than 10 nM. Moreover, the Activity result with Mus musculus [4] is “Non-toxic”; in the data set with Mus musculus [8], “Non-toxic”; in the data set with Mus musculus [10], “Non-toxic”; in the data set with MDA-MB-231 [14], 40%. For the same compound, the LCK in the data set on MDA-MB-231 [6] is given as -1.5. The “%max” value in the data set with Mus musculus [7] is given as 7.7%; in the data set with Mus musculus [9], 9%; with Mus musculus [15], 7.9%. For the same compound, in the data set with HeLa, half-maximal inhibition (IC50) was put at 9.3 nM. For the same compound, the T/C in the data set with MDA-MB-231 [11] came out at 19%; in the data set on MDA-MB-231 [13] it was 25%.
